From ChEMBL document CHEMBL1221391, “Identification of novel antitubercular compounds through hybrid virtual screening approach” (Bioorg Med Chem, 2010)
In brackets after ≈: the same amount, converted by molar mass.

Tested on: Mycobacterium tuberculosis
Test: Antitubercular activity against Mycobacterium tuberculosis H37Rv after 7 days
Assay type: functional, organism-based
Conditions: 168 h
How it was run: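 MABA in 7H9 broth with 0.2% glycerol, 1.0 g/l Casitone, 10% OADC and 0.05% Tween 80, grown to OD600 0.4. Culture diluted 1:50 to give 2 × 10^5 CFU/ml. Twofold serial dilutions made from DMSO stock. Incubated 37 °C for 7 days, then alamar blue added and read after 24 h. MIC is the lowest concentration preventing the blue-to-pink change. Rifampicin reference.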

| SMILES | MIC | IC50 |
| --- | --- | --- |
| Cc1ccc(NC(=O)C2CC(=O)N(CCc3c[nH]c4ccc(Cl)cc34)C2)cc1 (stereo not drawn) | 80.8 µM (≈ 32 µg/mL) |  |
| Cc1[nH]c2cc(C(=O)N3CCN(Cc4ccccc4)CC3)ccc2c1C | 368 µM (≈ 128 µg/mL) |  |
| COc1cccc(CNC(=O)CN2CCCN(Cc3ccc(Cl)cc3)S2(=O)=O)c1 | 146 µM (≈ 64 µg/mL) |  |
| Cc1oc(-c2ccccc2)nc1CN1CCN(C(=O)c2ccccc2)CC1 | 187 µM (≈ 67.8 µg/mL) |  |
| O=C(C1CC(=O)N(C2CCCC2)C1)N1CCC(Cc2ccccc2)CC1 (stereo not drawn) | 361 µM (≈ 128 µg/mL) |  |
| O=C(NCc1ccc(F)cc1)C1CC(=O)N(C2CCCCCCC2)C1 (stereo not drawn) | 369 µM (≈ 128 µg/mL) |  |
| O=C(c1ccc(F)cc1)N1CCN(C2c3ccccc3-c3ccccc32)CC1 | 85.9 µM (≈ 32 µg/mL) |  |
| O=C(c1cccs1)N1CCN(C2c3ccccc3-c3ccccc32)CC1 | 355 µM (≈ 128 µg/mL) |  |
| CCCCCCCc1ccc(C(=O)Oc2ccc([N+](=O)[O-])cc2)cc1 | 187 µM (≈ 64 µg/mL) |  |
| Cc1ccc(OC(=O)c2ccc(Cl)cc2)cc1 | 259 µM (≈ 64 µg/mL) |  |
| CCCCCCc1ccc(C(=O)Oc2ccc(Cl)cc2)cc1 | 202 µM (≈ 64 µg/mL) |  |
| Cc1ccc(C(=O)CC(=O)c2ccc(Cl)cc2)c(O)c1 | 13.8 µM (≈ 4 µg/mL) |  |
| CCc1ccc(C(=O)Oc2cccnc2)cc1 | 563 µM (≈ 128 µg/mL) |  |
| CCCCCc1ccc(OC(=O)c2ccc(Cl)cc2)cc1 | 106 µM (≈ 32 µg/mL) |  |
| O=C(Nc1ccccc1O)c1ccc(Oc2ccc([N+](=O)[O-])cc2)cc1 | 5.7 µM (≈ 2 µg/mL) |  |
| Cc1ccc(/N=C/c2cc(Cc3ccccc3Cl)ccc2O)c(O)c1 | 182 µM (≈ 64 µg/mL) |  |
| O=C1c2ccc(Oc3cccc([N+](=O)[O-])c3)cc2C(=O)N1c1ccccc1O | 85 µM (≈ 32 µg/mL) |  |
| Oc1cccc(Oc2c(F)c(F)nc(F)c2F)c1 | 247 µM (≈ 64 µg/mL) |  |
| CCc1ccc(O)c(/N=C/c2cc(Cl)cc(Cl)c2O)c1 | 206 µM (≈ 64 µg/mL) |  |
| O=[N+]([O-])c1ccc(Oc2cc(C(F)(F)F)ccc2Cl)cc1O | 384 µM (≈ 128 µg/mL) |  |
| S=C(c1ccc(Br)cc1)N1CCN(Cc2ccccc2)CC1 | 85.2 µM (≈ 32 µg/mL) |  |

| SMILES | MIC | IC50 |
| --- | --- | --- |
| Cc1ccc(S(=O)(=O)N2CCN(C(=O)c3ccc(Br)cc3)CC2)cc1 | 302 µM (≈ 128 µg/mL) |  |
| Cc1ccc(C(=O)N2CCN(S(=O)(=O)c3ccccc3)CC2)cc1 | 372 µM (≈ 128 µg/mL) |  |
| O=C(Nc1ccc(C(F)(F)F)cc1)NC1CC(=O)N(C2CCCC2)C1 (stereo not drawn) | 180 µM (≈ 64 µg/mL) |  |
| CCCCCc1ccc(Oc2ccccc2)c(O)c1 | 3.5 µM (≈ 0.897 µg/mL) | 17 nM |
| CCCCCCCCCCCCCCc1ccc(Oc2ccccc2)c(O)c1 | 460 µM (≈ 176 µg/mL) | 150 nM |
| CN(C(=O)C1CC(=O)N(C2CCCCCC2)C1)c1cc(-c2ccccc2)c(O)c(-c2ccccc2)c1 (stereo not drawn) | > 125 µM | 360 nM |
| O=C(CCN1C(=O)c2ccccc2C1=O)N1CCN(C(c2ccccc2)c2ccccc2)CC1 | 141 µM (≈ 64 µg/mL) |  |
| Cc1ccc(C(=O)N2CCN(c3cccc(Cl)c3)CC2)cc1C | > 125 µM | 990 nM |
| O=C(c1ccccc1)N1CCN(C2c3ccccc3-c3ccccc32)CC1 | > 125 µM | 90 nM |
| Oc1cc(CCCc2ccccc2)ccc1Oc1ccc(Cl)cc1Cl | 50 µM (≈ 18.7 µg/mL) | 50 nM |
| Oc1cc(CCc2ccccc2)ccc1Oc1ccc(Cl)cc1Cl | 52 µM (≈ 18.7 µg/mL) | 21 nM |
| CC(C)Cc1ccc(Oc2ccc(Cl)cc2Cl)c(O)c1 | 60 µM (≈ 18.7 µg/mL) | 96 nM |
| CCCCCCc1ccc(Oc2ccccc2)c(O)c1 | 7.8 µM (≈ 2.11 µg/mL) | 11 nM |
| O=C(Nc1cc(Br)cc(C(F)(F)F)c1)C1CC(=O)N(C2CCCCC2)C1 (stereo not drawn) | 62.5 µM (≈ 27.1 µg/mL) | 850 nM |
| Cc1ccc(C(=O)N2CCN(C3c4ccccc4-c4ccccc43)CC2)cc1 | > 125 µM | 400 nM |
| CCCCc1ccc(Oc2ccc(Cl)cc2Cl)c(O)c1 | 30 µM (≈ 9.34 µg/mL) | 91 nM |
| Oc1cc(Cc2ccccc2)ccc1Oc1ccc(Cl)cc1Cl | 27 µM (≈ 9.32 µg/mL) | 51 nM |
| CN(Cc1c2ccccc2cc2ccccc12)C(=O)C1CC(=O)N(C2CCCCCCC2)C1 (stereo not drawn) | 62.5 µM (≈ 27.7 µg/mL) | 320 nM |
| CN(Cc1c2ccccc2cc2ccccc12)C(=O)C1CC(=O)N(C2CC3CCC2C3)C1 (stereo not drawn) | 125 µM (≈ 53.3 µg/mL) | 460 nM |
| CCCCCCCCc1ccc(Oc2ccccc2)c(O)c1 | 6.4 µM (≈ 1.91 µg/mL) | 5 nM |
| CO[C@H]1/C=C/O[C@@]2(C)Oc3c(C)c(O)c4c(O)c(c(/C=N/N5CCN(C)CC5)c(O)c4c3C2=O)NC(=O)/C(C)=C\C=C\[C@H](C)[C@H](O)[C@@H](C)[C@@H](O)[C@@H](C)[C@H](OC(C)=O)[C@@H]1C [RIFAMPIN] | 0.01 µM (≈ 0.00823 µg/mL) |  |
